Source: PubChem
Sampled rows, rich in hits. Any-hit rate of the full collection: about 2.3%.
STAT3 activator: increases IL-6 driven STAT3 reporter signal. U3A cells, IL-6 STAT3-luciferase reporter, luminescence; 100% = signal with IL-6 EC80 alone. AID 871. 190,000 tested, 0.91% active. activation (% of control), % at 5.6 µM;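 active means activation above the screen-wide mean of compound activation plus 3 SD, cut at about 130% in these data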
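Test system: human U3A cells carrying STAT3-luciferase construct; control set: IL-6-only wells as 100% reference; timing: compound pre-incubation 1 h before IL-6, then 6 h stimulation at 37 °C; also added: IL-6 stimulus at 33 ng/mL final; evaluation: % activation versus median of IL-6-stimulated wells; detection: reporter luminescence signal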
C8 TRAIL sens: sensitizes caspase-8 expressing cells to TRAIL; inhibition (viability loss, TRAIL sensitization), % at 10 µM; 360,000 tested, 1% active; AID 624354; NB7+C8 cells + TRAIL, ATPlite viability luminescence;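 active means compounds causing at least 50% loss of cell viability in the single-dose screen, relative to plate controls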
STAT3 inh: inhibitors of IL-6 induced STAT3 signaling; U3A cells, IL-6 STAT3-luciferase reporter, luminescence; host cell line lacks STAT1; inhibition, % at 5.5 µM; 190,000 tested, 0.89% active; AID 862;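 active means inhibition above the mean inhibition across all screened compounds plus 3 SD, cut at about 44% in these data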
PPC-1+TRAIL kill: compounds killing PPC-1 cancer cells with TRAIL present (potentiator screen, no TRAIL-free arm); AID 1443; PPC-1 cells + TRAIL, ATPLite viability luminescence; 220,000 tested, 0.41% active; cell killing (% activity), % at 4 µM or 5 µM;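 active means cell killing above 50% in the first pass at 4 µM, then a duplicate retest at 5 µM averaging 50% or more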
STAT1 inh: reduces IFN-gamma driven STAT1 reporter signal; NIH 3T3 STAT1-luciferase reporter, luminescence; inhibition, % at 5.5 µM; 200,000 tested, 0.35% active;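 active means inhibition above a set limit, the mean inhibition across all tested compounds plus 3 SD, cut at about 34% in these data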
HSP90 inh: inhibitors of HSP90 luciferase refolding in rabbit reticulocyte lysate. luciferase refolding luminescence, 3 h. inhibition, % at 5.6 µM. 290,000 tested, 0.91% active. AID 1789;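 active means inhibition above the screen-wide mean plus 3 SD, computed separately per campaign, cut at about 16% in these data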;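 further: inhibitors lower the luminescence because luciferase stays unfolded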
HSP90 confirm: HSP90 inhibition, confirmation assay; 2,300 tested, 64% active; shares compounds with HSP90 inh; rabbit reticulocyte lysate, luciferase refolding luminescence, 3 h; inhibition, % at 5.9 µM; in the data active means inhibition above about 18%
FLuc counter: firefly luciferase inhibition, HSP90 counter-screen | shares compounds with HSP90 inh | purified native firefly luciferase, luminescence | inhibition, % at 5.9 µM | 2,300 tested, 48% active;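 active means inhibition above the mean inhibition of all tested sample wells plus 3 SD, cut at about 10% in these data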
Target sequence (P08659 whole entry, looked up): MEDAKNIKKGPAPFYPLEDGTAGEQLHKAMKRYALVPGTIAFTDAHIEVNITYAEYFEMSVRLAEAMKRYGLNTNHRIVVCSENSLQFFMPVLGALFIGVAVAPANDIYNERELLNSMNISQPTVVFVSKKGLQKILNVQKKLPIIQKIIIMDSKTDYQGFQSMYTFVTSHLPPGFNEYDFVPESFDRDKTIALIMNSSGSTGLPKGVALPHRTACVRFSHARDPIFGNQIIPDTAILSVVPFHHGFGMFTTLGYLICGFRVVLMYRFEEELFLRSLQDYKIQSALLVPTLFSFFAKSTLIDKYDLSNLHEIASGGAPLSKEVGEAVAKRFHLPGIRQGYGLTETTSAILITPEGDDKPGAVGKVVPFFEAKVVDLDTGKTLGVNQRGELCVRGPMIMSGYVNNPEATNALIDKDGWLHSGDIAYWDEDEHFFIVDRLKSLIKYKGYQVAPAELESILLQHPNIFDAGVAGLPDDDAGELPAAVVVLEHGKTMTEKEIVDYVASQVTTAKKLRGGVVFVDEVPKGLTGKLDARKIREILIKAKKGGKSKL
Each line names hits and unclear results; the compound was inactive in the other large screens (follow-up assays come after a bar, where shown).

CCOC(=O)c1[nH]c2ccccc2c1NC(=O)C(CC)CC	none
Cc1ccc(C(=O)NCCSc2c(C)[nH]c3ccccc23)cc1[N+](=O)[O-]	none
Cc1ccccc1Nc1nnc(SCC2CCCCO2)s1 (centres undefined)	none
CCn1ccnc1CN1CCc2c([nH]c3ccccc23)C1CC(C)C (centres undefined)	none
Cc1c(C(=O)O)cccc1-n1c(C)cc(C=O)c1C	HSP90 inh 22 | HSP90 confirm 19 | FLuc counter inactive
CC(=O)N(/N=C1\Sc2ccccc2C1=O)c1ccccc1C	HSP90 inh 35 | HSP90 confirm 74 | FLuc counter inactive
NS(=O)(=O)c1ccc(CNC(=O)c2ccc(S(=O)(=O)C(F)F)cc2)cc1	none (no result: STAT3 activator, STAT3 inh, STAT1 inh)
O=C1CCCCC1Sc1nnc(-c2ccc3c(c2)OCO3)o1 (centres undefined)	C8 TRAIL sens 53, STAT3 inh 105, STAT1 inh 87, HSP90 inh 75 | HSP90 confirm 93 | FLuc counter 79
Cc1cccc(OCc2cc(-c3ccccc3)no2)c1C	none (no result: STAT3 activator, STAT3 inh, PPC-1+TRAIL kill, STAT1 inh)
CC(=O)N(/N=C1\Sc2ccccc2C1=O)c1ccc(C)cc1C	HSP90 inh 41 | HSP90 confirm 79 | FLuc counter 58
Oc1ccc(-c2csc(Nc3ccccn3)n2)cc1	HSP90 inh 21 (no result: STAT3 activator, STAT3 inh, PPC-1+TRAIL kill, STAT1 inh) | HSP90 confirm inactive | FLuc counter inactive
Cc1cc(NS(=O)(=O)c2ccc(NC(=O)c3ccc(F)cc3)cc2)nc(C)n1	none (no result: STAT3 activator, STAT3 inh, PPC-1+TRAIL kill, STAT1 inh, HSP90 inh)
Cc1ccccc1Cn1nnc(-c2ccc(C(=O)O)cc2)n1	none
O=C(C1CCC1)N1CCc2cc(S(=O)(=O)NC3CCCC3)ccc21	none
CC1CCc2nc(NC(=O)C3COc4ccccc4O3)sc2C1 (centres undefined)	STAT3 inh 91, STAT1 inh 49, HSP90 inh 57 | HSP90 confirm 72 | FLuc counter 66
CC(C)(O)C1Cc2cc(/C=C/C(=O)O)c(O)cc2O1 (centres undefined)	HSP90 inh 28 | HSP90 confirm inactive | FLuc counter inactive
Cc1ccc(/C=C2/NC(=O)N(c3ccccc3)C2=O)o1	none
Cc1cc(C)c(S(=O)(=O)/N=C2\C=C(Nc3ccc(C(=O)O)cc3)C(=O)c3ccccc32)c(C)c1	C8 TRAIL sens 58, HSP90 inh 46 (no result: STAT3 activator, STAT3 inh, PPC-1+TRAIL kill, STAT1 inh) | HSP90 confirm 79 | FLuc counter inactive
O=C(CN1CCc2ccccc21)Nc1ccc2c(c1)OCCCO2	none (no result: STAT3 activator, STAT3 inh, PPC-1+TRAIL kill, STAT1 inh, HSP90 inh)
O=C(O)CCCCCn1c(SCC(=O)N2CCCC2)nc2ccsc2c1=O	HSP90 inh 64 | HSP90 confirm inactive | FLuc counter inactive
Cc1c(/C(O)=C2/C(=O)C(=O)N(CCN3CCOCC3)C2c2cccs2)cnn1-c1ccccc1 (centres undefined)	HSP90 inh 45 | HSP90 confirm 47 | FLuc counter 40
Cc1cccc(NC(=O)c2cccc(OC(=S)N3CCOCC3)c2)c1	none (no result: STAT3 activator, STAT3 inh, PPC-1+TRAIL kill, STAT1 inh)
O=C(CSc1nnc(-c2ccncc2)o1)Nc1cc(F)ccc1F	none (no result: STAT3 activator, STAT3 inh, PPC-1+TRAIL kill, STAT1 inh, HSP90 inh)
CCOc1cc(/C=N\NC(=O)c2ccc(NC(=O)C(C)(C)C)cc2)ccc1OC(=O)c1ccc(C)cc1	none
CC(C)c1ccc(NCCC(=O)c2cccs2)cc1	HSP90 inh 29 | HSP90 confirm 35 | FLuc counter inactive
Cc1c(-c2ccccn2)c(=O)[nH]n1-c1ccc(F)cc1	HSP90 inh 22 | HSP90 confirm 30 | FLuc counter inactive
CCCSc1nc(SCC(=O)NCc2ccccc2)c2c3c(sc2n1)COC(C)(CC)C3 (centres undefined)	HSP90 inh 28 | HSP90 confirm inactive | FLuc counter inactive
COC(=O)c1cc2c(s1)-c1cc(F)ccc1OC2	none (no result: STAT3 activator, STAT3 inh, STAT1 inh)
CS(=O)(=O)NCc1nnc(SCc2c(F)cccc2Cl)o1	none
CCOc1ccc(OCc2ccc(C(=O)N3N=C(C(F)F)CC3(O)C(F)F)o2)cc1 (centres undefined)	HSP90 inh 28 | HSP90 confirm inactive | FLuc counter inactive
Cc1sc2ncnc(NCc3ccco3)c2c1C	none
c1ccc(-c2cn(-c3ccccc3)c3[n+]2CCCS3)cc1	none (no result: STAT3 activator, STAT3 inh, STAT1 inh)
O=C(N/N=C\c1ccc(-c2ccccc2[N+](=O)[O-])o1)C1COc2cc3ccccc3cc2O1 (centres undefined)	HSP90 inh 22 | HSP90 confirm inactive | FLuc counter inactive
CC(NC(=O)C1CCCC1)c1ccc(Br)cc1 (centres undefined)	none (no result: STAT3 activator, STAT3 inh, PPC-1+TRAIL kill, STAT1 inh)
CC(=O)N1CCc2cc(S(=O)(=O)NC(C(=O)Nc3ccc4c(c3)OCCO4)C(C)C)ccc21 (centres undefined)	none
CCCN(CCC)CCNC(=O)c1cc2c(-c3ccc(Cl)cc3)nn(C)c2s1	none (no result: STAT3 activator, STAT3 inh, PPC-1+TRAIL kill, STAT1 inh)
CCOc1ccc(OCc2cccc(C(=O)N3CCCCCC3)c2)cc1	STAT3 inh 80, STAT1 inh 71, HSP90 inh 28 | HSP90 confirm 56 | FLuc counter 52
COc1ccc(C)cc1NC(=O)c1nnn(CCc2ccccc2)c1N	none
O=C(Nc1ccc2c(c1)OCO2)c1noc2c1CCCC2	none (no result: STAT3 activator, STAT3 inh, PPC-1+TRAIL kill, STAT1 inh)
Cc1nc2ccc(NC(=O)CCS(=O)(=O)c3ccccc3)cc2s1	none
CCc1ccc(S(=O)(=O)/N=C2/C=C(Sc3ncn[nH]3)C(=O)c3ccccc32)cc1	STAT3 activator 139, HSP90 inh 88 | HSP90 confirm 33 | FLuc counter 34
O=C(CCl)N(Cc1cc(=O)[nH]c2ccccc12)c1ccccc1	none (no result: STAT3 activator, STAT3 inh, PPC-1+TRAIL kill, STAT1 inh)
CCOC(=O)c1[nH]c2ccccc2c1NC(C)=O	none (no result: STAT3 activator, STAT3 inh, STAT1 inh, HSP90 inh)
O=C(CSc1n[nH]c(-c2ccccc2)n1)NC1CCCCC1	none (no result: STAT3 activator, STAT3 inh, PPC-1+TRAIL kill, STAT1 inh)
Cc1cc(C(=O)COC(=O)c2ccncc2)c(C)n1Cc1ccco1	HSP90 inh 26 | HSP90 confirm 41 | FLuc counter 75
O=C(Nc1ccc2ccccc2c1)c1ccc(Cl)cc1Cl	C8 TRAIL sens 61, HSP90 inh 17 (no result: STAT3 activator, STAT3 inh, STAT1 inh) | HSP90 confirm 37 | FLuc counter 20
Cc1cc(C)nc(N/N=C/c2c[nH]c3ccccc23)n1	none
COc1ccc(OC(=O)Nc2ccc([N+](=O)[O-])cc2OC)cc1	HSP90 inh 20 (no result: STAT3 activator, STAT3 inh, STAT1 inh) | HSP90 confirm inactive | FLuc counter inactive
Nc1c(C(=O)Nc2cccc(C(=O)O)c2)sc2nc3c(cc12)CCCC3	C8 TRAIL sens 82, HSP90 inh 91 (no result: STAT3 activator, STAT3 inh, PPC-1+TRAIL kill, STAT1 inh) | HSP90 confirm 97 | FLuc counter 90
CCOC(=O)c1ccc(COc2ccc(C(C)C)cc2)o1	HSP90 inh 33 | HSP90 confirm 71 | FLuc counter inactive
Cc1cccc(C)c1NC(=O)C(CCc1ccccc1)N1CCN(C)CC1 (centres undefined)	none (no result: STAT3 activator, STAT3 inh, PPC-1+TRAIL kill, STAT1 inh, HSP90 inh)
CCN1CCN(C(c2ccccn2)c2c(NC(=O)c3ccccc3)sc(C)c2C)CC1 (centres undefined)	HSP90 inh 33 | HSP90 confirm inactive | FLuc counter inactive
